From ChEMBL document CHEMBL1141219, “Chemoenzymatic synthesis of a series of 4-substituted glutamate analogues and pharmacological characterization at human glutamate transporters subtypes 1-3” (J Med Chem, 2005)

How the values were obtained:
[1] = substrate: N[C@@H](C[C@H](O)C(=O)O)C(=O)O; test: (§1) Binding affinity to human EAAT1 expressed in HEK293 cells in FMP (FLPR) assay; assay type: functional, cell-based
How it was run: (§2)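 HEK293 cells stably expressing the human transporter, seeded on poly-D-lysine plates in DMEM with 10% dialyzed FBS and G-418 for 16–24 h. Cells washed in Krebs buffer (pH 7.4), then loaded with FMP dye for 30 min at 37 °C. Read at room temperature, excitation 530 nm and emission 560 nm, for up to 1 min after substrate addition. Non-substrate inhibitors were preincubated and tested against 30 μM Glu. Seven-concentration curves from maximal responses, duplicate, at least three times.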

[2] = substrate: N[C@@H](C[C@@H](O)C(=O)O)C(=O)O; test: as §1; assay type: functional, cell-based; how it was run: as §2
[3] = substrate: N[C@@H](CCC(=O)O)C(=O)O; test: as §1; assay type: functional, cell-based; how it was run: as §2
[4] = substrate: C[C@H](C[C@H](N)C(=O)O)C(=O)O; test: as §1; assay type: functional, cell-based; how it was run: as §2
[5] = substrate: N[C@@H](C[C@H](O)C(=O)O)C(=O)O; test: (§3) Binding affinity to human EAAT3 expressed in HEK293 cells in FMP (FLPR) assay; assay type: functional, cell-based; how it was run: as §2
[6] = substrate: N[C@@H](CCC(=O)O)C(=O)O; test: as §3; assay type: functional, cell-based; how it was run: as §2
[7] = target: Excitatory amino acid transporter 3 (Homo sapiens) (UniProt P43005); test: Binding affinity to human EAAT3 expressed in HEK293 cells in FMP (FLPR) assay

B1: Excitatory amino acid transporter 1 (Homo sapiens), P43003 (protein)
chain: MTKSNGEEPKMGGRMERFQQGVRKRTLLAKKKVQNITKEDVKSYLFRNAFVLLTVTAVIVGTILGFTLRPYRMSYREVKYFSFPGELLMRMLQMLVLPLIISSLVTGMAALDSKASGKMGMRAVVYYMTTTIIAVVIGIIIVIIIHPGKGTKENMHREGKIVRVTAADAFLDLIRNMFPPNLVEACFKQFKTNYEKRSFKVPIQANETLVGAVINNVSEAMETLTRITEELVPVPGSVNGVNALGLVVFSMCFGFVIGNMKEQGQALREFFDSLNEAIMRLVAVIMWYAPVGILFLIAGKIVEMEDMGVIGGQLAMYTVTVIVGLLIHAVIVLPLLYFLVTRKNPWVFIGGLLQALITALGTSSSSATLPITFKCLEENNGVDKRVTRFVLPVGATINMDGTALYEALAAIFIAQVNNFELNFGQIITISITATAASIGAAGIPQAGLVTMVIVLTSVGLPTDDITLIIAVDWFLDRLRTTTNVLGDSLGAGIVEHLSRHELKNRDVEMGNSVIEENEMKKPYQLIAQDNETEKPIDSETKM
- Km [1]: 140 µM
- Km [2]: 1000 µM
- Km [3]: 9.2 µM
- Km [4]: 13 µM

B2: Excitatory amino acid transporter 3 (Homo sapiens), P43005 (protein)
chain: MGKPARKGCEWKRFLKNNWVLLSTVAAVVLGITTGVLVREHSNLSTLEKFYFAFPGEILMRMLKLIILPLIISSMITGVAALDSNVSGKIGLRAVVYYFCTTLIAVILGIVLVVSIKPGVTQKVGEIARTGSTPEVSTVDAMLDLIRNMFPENLVQACFQQYKTKREEVKPPSDPEMNMTEESFTAVMTTAISKNKTKEYKIVGMYSDGINVLGLIVFCLVFGLVIGKMGEKGQILVDFFNALSDATMKIVQIIMCYMPLGILFLIAGKIIEVEDWEIFRKLGLYMATVLTGLAIHSIVILPLIYFIVVRKNPFRFAMGMAQALLTALMISSSSATLPVTFRCAEENNQVDKRITRFVLPVGATINMDGTALYEAVAAVFIAQLNDLDLGIGQIITISITATSASIGAAGVPQAGLVTMVIVLSAVGLPAEDVTLIIAVDWLLDRFRTMVNVLGDAFGTGIVEKLSKKELEQMDVSSEVNIVNPFALESTILDNEDSDTKKSYVNGGFAVDKSDTISFTQTSQF
- Km [5]: 81 µM
- Km [6]: 25 µM
- Km [7]: 1000 µM
